Laboratory results: PMC5694347 (Clinical cancer research : an official journal of the …, 2015)

Test system: CDT-1
Assay: Skin punch biopsy immunohistochemistry, CDT-1
Type: in vivo, human
Settings: 3–6 hours after second dose of cycle 1
Outline: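 IV infusion over 1 h. 2 mm skin punch biopsies were taken at screening and 3–6 h after the cycle 1 dose on day 2 (schedule A) or day 4 (schedule B). On 5 µm sections, CC1 antigen retrieval ran 20 min. Primary antibody was applied 1 h at room temperature, then alkaline phosphatase secondary 32 min, developed with NBT/BCIP. Slides were counterstained and imaged at 20x. Signal was percent stained area of the basal epithelial region.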

`NS(=O)(=O)OC[C@@H]1C[C@@H](n2ccc3c(N[C@H]4CCc5ccccc54)ncnc32)C[C@@H]1O` [pevonedistat] was tested. Which “CDT-1 expression level in skin biopsies vs baseline” value did it give?
Its value is “increases”.
